Publication PMC7408314 (Inorganic chemistry, 2020)

Key:
[1] = [L] = 10 μM, [M] = 1 μM, pH = 7.4; cited from earlier work
[2] = protonated tertiary amine in the pyridyl backbone; cited from earlier work
[3] = cited from earlier work
[4] = cited from earlier work; remark: listed apart in the source
[5] = cited from earlier work; remark: listed apart in the source
[6] = In vitro mouse serum challenge; assay type: in vitro ADME; settings: 37 °C, at least six half-lives of scandium-44 (24 h)
In short: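 Scandium-44-labelled complex (free chelator or its PSMA-617 conjugate, labelled at ambient temperature in 0.5 M NH₄OAc) mixed with an equal volume of mouse serum and held at 37 °C. Aliquots taken at 0.5, 4, 8 and 24 h, run on iTLC-SA in 0.4 M sodium citrate pH 4.5 beside free ⁴⁴Sc-in-serum control. Intact fraction calculated from baseline versus solvent-front peak areas.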

[7] = system: PC3-PIP (PSMA+) and PC3-Flu (PSMA−) tumor-bearing nude mice; settings: 7.4 vs 74 GBq/μmol
[8] = in vivo; settings: male, nude, mouse, tumor (PSMA+, PC3-PIP), intravenous, total radioactivity, tumor retention
[9] = target: PSMA on PC3-PIP (PSMA+) cells (Homo sapiens, UniProt Q04609); test: Receptor saturation binding assay on prostate cancer cells; settings: 2 h incubation
Chain of PSMA on PC3-PIP (PSMA+) cells (Q04609 whole entry): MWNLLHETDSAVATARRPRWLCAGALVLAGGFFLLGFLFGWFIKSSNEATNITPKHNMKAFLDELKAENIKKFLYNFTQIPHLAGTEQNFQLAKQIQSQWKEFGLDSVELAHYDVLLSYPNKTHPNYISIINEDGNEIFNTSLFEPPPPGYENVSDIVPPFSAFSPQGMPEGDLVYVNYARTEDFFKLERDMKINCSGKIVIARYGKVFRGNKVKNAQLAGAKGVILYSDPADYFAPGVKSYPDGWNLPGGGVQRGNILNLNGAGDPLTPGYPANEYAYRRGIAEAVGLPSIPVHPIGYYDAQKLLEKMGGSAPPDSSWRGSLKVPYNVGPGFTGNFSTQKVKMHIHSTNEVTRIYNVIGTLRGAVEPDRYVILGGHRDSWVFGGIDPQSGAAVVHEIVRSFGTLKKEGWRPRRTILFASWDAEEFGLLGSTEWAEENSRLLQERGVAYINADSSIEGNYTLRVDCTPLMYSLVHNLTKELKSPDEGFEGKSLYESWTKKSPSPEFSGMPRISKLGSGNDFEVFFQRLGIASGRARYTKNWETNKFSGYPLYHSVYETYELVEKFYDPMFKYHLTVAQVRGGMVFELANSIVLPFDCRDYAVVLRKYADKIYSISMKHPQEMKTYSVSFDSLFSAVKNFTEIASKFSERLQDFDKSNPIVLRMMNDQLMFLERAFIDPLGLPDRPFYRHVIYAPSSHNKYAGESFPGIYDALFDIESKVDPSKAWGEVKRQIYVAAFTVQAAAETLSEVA

CC1(N(CC(=O)O)CC(=O)O)CN(CC(=O)O)CCN(CC(=O)O)C1 [AAZTA, 6-[bis(hydroxycarbonyl-methyl)amino]-1,4-bis-(hydroxycarbonylmethyl)-6-methylperhydro-1,4-diaze-pine]
pSc (pM), −log [M]free [1]: 24.7

O=C(O)CN1CCN(CC(=O)O)CCN(CC(=O)O)CCN(CC(=O)O)CC1 [DOTA, 1,4,7,10-tetraazacyclododecane-1,4,7,10-tetraacetic acid]
pSc (pM), −log [M]free [1]: 23.9

O=C(O)CN(Cc1cccc(CN(CC(=O)O)Cc2cccc(C(=O)O)n2)n1)Cc1cccc(C(=O)O)n1 [H4pypa]
highest pKa [2]: 7.78
complex stability pM with La^3+ [3]: 19.9
complex stability pM with In^3+ [4]: 30.5
complex stability pM with Lu^3+ [5]: 22.6

O=C(O)CC[C@H](NC(=O)N[C@@H](CCCCNC(=O)[C@H](Cc1ccc2ccccc2c1)NC(=O)[C@H]1CC[C@H](CNC(=O)CCCCCCOc2cc(CN(CC(=O)O)Cc3cccc(C(=O)O)n3)nc(CN(CC(=O)O)Cc3cccc(C(=O)O)n3)c2)CC1)C(=O)O)C(=O)O [[^44Sc][Sc(pypa-C7-PSMA617)], metal not drawn]
transchelation in mouse serum [6]: < 1%
effect of lower apparent molar activity on kidney accumulation [7]: brought down the kidney accumulation by more than half
tissue uptake ([8]; after about four half-lives of scandium-44, 7.4 GBq/μmol): 14.9 ± 1.7 %ID/g
tissue uptake ([8]; after about four half-lives of scandium-44, 74 GBq/μmol): 20 ± 0.6 %ID/g

O=C(O)CC[C@H](NC(=O)N[C@@H](CCCCNC(=O)[C@H](Cc1ccc2ccccc2c1)NC(=O)[C@H]1CC[C@H](CNC(=O)CCCCCCOc2cc(CN(CC(=O)O)Cc3cccc(C(=O)O)n3)nc(CN(CC(=O)O)Cc3cccc(C(=O)O)n3)c2)CC1)C(=O)O)C(=O)O [H4pypa-C7-PSMA617]
Bmax [9]: 7.84 ± 0.37 fmol/mg
